Measurements taken from ChEMBL document CHEMBL5058577, “EUbOPEN Chemogenomics Library 2 (Multiplex)” (2022).

Test system: U2OS
Test: Multiplex assay against U2OS
Assay type: toxicity, cell-based
Details: human
Outline: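 Cells stained live at seeding with Hoechst33342, BioTracker Green Microtubule Cytoskeleton Dye, MitoTracker Red and Annexin V Alexa Fluor 680 were imaged on a CQ1 microscope at 37°C and 5% CO2 after compound addition. Their classification by CellPathfinder machine-learning gating ran from Hoechst high-intensity objects versus normal cells, to healthy, pyknosed or fragmented nuclei among normal cells, to mitotic or apoptotic among pyknosed cells. Tubulin, mitochondrial-mass and membrane-permeability phenotypes are per cents of healthy-nucleus cells.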

[1] = 12 h, 1 µM, compound concentration 1 uM, replicate 1
[2] = 12 h, 1 µM, compound concentration 1 uM, replicate 2
[3] = 12 h, 10 µM, compound concentration 10 uM, replicate 1
[4] = 12 h, 10 µM, compound concentration 10 uM, replicate 2
[5] = 24 h, 1 µM, compound concentration 1 uM, replicate 1
[6] = 24 h, 1 µM, compound concentration 1 uM, replicate 2
[7] = 24 h, 10 µM, compound concentration 10 uM, replicate 1
[8] = 24 h, 10 µM, compound concentration 10 uM, replicate 2
[9] = 48 h, 1 µM, compound concentration 1 uM, replicate 1
[10] = 48 h, 1 µM, compound concentration 1 uM, replicate 2
[11] = 48 h, 10 µM, compound concentration 10 uM, replicate 1
[12] = 48 h, 10 µM, compound concentration 10 uM, replicate 2

Cc1cc(O)c(-c2ccc([C@@H](C)CN(C)C)cc2)c2c1[nH]c(=O)c1sccc12
Population Apoptotic (%) [1]: 80%
Population Fragmented Nuclei (%) [1]: 38%
Population Healthy Nuclei (%) [1]: 48%
Population Hoechst High Intensity Objects (%) [1]: 4%
Population Membrane Permeable-Phenotype (%) [1]: 21%
Population Mitochondria Different-Phenotype (%) [1]: 17%
Population Mitotic Cells (%) [1]: 19%
Population Normal (%) [1]: 95%
Population Pyknosed Nuclei (%) [1]: 12%
Population Tubulin-Different-Phenotype (%) [1]: 12%
Total Cell Count [1]: 252
Population Apoptotic (%) [2]: 70%
Population Fragmented Nuclei (%) [2]: 25%
Population Healthy Nuclei (%) [2]: 63%
Population Hoechst High Intensity Objects (%) [2]: 2%
Population Membrane Permeable-Phenotype (%) [2]: 9%
Population Mitochondria Different-Phenotype (%) [2]: 14%
Population Mitotic Cells (%) [2]: 30%
Population Normal (%) [2]: 97%
Population Pyknosed Nuclei (%) [2]: 11%
Population Tubulin-Different-Phenotype (%) [2]: 14%
Total Cell Count [2]: 89
Population Apoptotic (%) [3]: 64%
Population Fragmented Nuclei (%) [3]: 28%
Population Healthy Nuclei (%) [3]: 50%
Population Hoechst High Intensity Objects (%) [3]: 4%
Population Membrane Permeable-Phenotype (%) [3]: 54%
Population Mitochondria Different-Phenotype (%) [3]: 62%
Population Mitotic Cells (%) [3]: 35%
Population Normal (%) [3]: 95%
Population Pyknosed Nuclei (%) [3]: 21%
Population Tubulin-Different-Phenotype (%) [3]: 72%
Total Cell Count [3]: 222
Population Apoptotic (%) [4]: 69%
Population Fragmented Nuclei (%) [4]: 20%
Population Healthy Nuclei (%) [4]: 56%
Population Hoechst High Intensity Objects (%) [4]: 8%
Population Membrane Permeable-Phenotype (%) [4]: 22%
Population Mitochondria Different-Phenotype (%) [4]: 61%
Population Mitotic Cells (%) [4]: 30%
Population Normal (%) [4]: 91%
Population Pyknosed Nuclei (%) [4]: 22%
Population Tubulin-Different-Phenotype (%) [4]: 45%
Total Cell Count [4]: 110
Population Apoptotic (%) [5]: 92%
Population Fragmented Nuclei (%) [5]: 43%
Population Healthy Nuclei (%) [5]: 34%
Population Hoechst High Intensity Objects (%) [5]: 8%
Population Membrane Permeable-Phenotype (%) [5]: 20%
Population Mitochondria Different-Phenotype (%) [5]: 25%
Population Mitotic Cells (%) [5]: 7%
Population Normal (%) [5]: 91%
Population Pyknosed Nuclei (%) [5]: 21%
Population Tubulin-Different-Phenotype (%) [5]: 19%
Total Cell Count [5]: 256
Population Apoptotic (%) [6]: 100%
Population Fragmented Nuclei (%) [6]: 41%
Population Healthy Nuclei (%) [6]: 41%
Population Hoechst High Intensity Objects (%) [6]: 6%
Population Membrane Permeable-Phenotype (%) [6]: 15%
Population Mitochondria Different-Phenotype (%) [6]: 21%
Population Mitotic Cells (%) [6]: 0%
Population Normal (%) [6]: 93%
Population Pyknosed Nuclei (%) [6]: 17%
Population Tubulin-Different-Phenotype (%) [6]: 12%
Total Cell Count [6]: 83
Population Apoptotic (%) [7]: 81%
Population Fragmented Nuclei (%) [7]: 36%
Population Healthy Nuclei (%) [7]: 35%
Population Hoechst High Intensity Objects (%) [7]: 9%
Population Membrane Permeable-Phenotype (%) [7]: 16%
Population Mitochondria Different-Phenotype (%) [7]: 70%
Population Mitotic Cells (%) [7]: 18%
Population Normal (%) [7]: 90%
Population Pyknosed Nuclei (%) [7]: 27%
Population Tubulin-Different-Phenotype (%) [7]: 47%
Total Cell Count [7]: 210
Population Apoptotic (%) [8]: 82%
Population Fragmented Nuclei (%) [8]: 40%
Population Healthy Nuclei (%) [8]: 31%
Population Hoechst High Intensity Objects (%) [8]: 12%
Population Membrane Permeable-Phenotype (%) [8]: 25%
Population Mitochondria Different-Phenotype (%) [8]: 62%
Population Mitotic Cells (%) [8]: 17%
Population Normal (%) [8]: 87%
Population Pyknosed Nuclei (%) [8]: 28%
Population Tubulin-Different-Phenotype (%) [8]: 34%
Total Cell Count [8]: 118
Population Apoptotic (%) [9]: 96%
Population Fragmented Nuclei (%) [9]: 53%
Population Healthy Nuclei (%) [9]: 18%
Population Hoechst High Intensity Objects (%) [9]: 17%
Population Membrane Permeable-Phenotype (%) [9]: 23%
Population Mitochondria Different-Phenotype (%) [9]: 25%
Population Mitotic Cells (%) [9]: 3%
Population Normal (%) [9]: 82%
Population Pyknosed Nuclei (%) [9]: 27%
Population Tubulin-Different-Phenotype (%) [9]: 25%
Total Cell Count [9]: 250
Population Apoptotic (%) [10]: 100%
Population Fragmented Nuclei (%) [10]: 64%
Population Healthy Nuclei (%) [10]: 19%
Population Hoechst High Intensity Objects (%) [10]: 15%
Population Membrane Permeable-Phenotype (%) [10]: 35%
Population Mitochondria Different-Phenotype (%) [10]: 35%
Population Mitotic Cells (%) [10]: 0%
Population Normal (%) [10]: 84%
Population Pyknosed Nuclei (%) [10]: 15%
Total Cell Count [10]: 120
Population Apoptotic (%) [11]: 96%
Population Fragmented Nuclei (%) [11]: 50%
Population Healthy Nuclei (%) [11]: 17%
Population Hoechst High Intensity Objects (%) [11]: 20%
Population Membrane Permeable-Phenotype (%) [11]: 25%
Population Mitochondria Different-Phenotype (%) [11]: 45%
Population Mitotic Cells (%) [11]: 3%
Population Normal (%) [11]: 79%
Population Pyknosed Nuclei (%) [11]: 31%
Population Tubulin-Different-Phenotype (%) [11]: 32%
Total Cell Count [11]: 220
Population Apoptotic (%) [12]: 100%
Population Fragmented Nuclei (%) [12]: 54%
Population Healthy Nuclei (%) [12]: 13%
Population Hoechst High Intensity Objects (%) [12]: 15%
Population Membrane Permeable-Phenotype (%) [12]: 64%
Population Mitochondria Different-Phenotype (%) [12]: 50%
Population Mitotic Cells (%) [12]: 0%
Population Normal (%) [12]: 84%
Population Tubulin-Different-Phenotype (%) [12]: 64%
Total Cell Count [12]: 120
